The target of the test is Amyloid-beta precursor protein (Homo sapiens, UniProt P05067). Nature of the test: Displacement of [125I]IMPY from beta-amyloid plaques in Alzheimer's disease patient brain homogenate. The test is classed as tissue-based. In outline:
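Test compound was added at 10^-5–10^-10 M, serially diluted in PBS containing 0.1% BSA. Nonspecific binding was defined with 600 nM unlabeled IMPY. Incubation was 37 °C for 2 h, followed by GF/B vacuum filtration, PBS washes and γ counting. Ki came from nonlinear regression.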
A general note: Displacement assays read how much labelled ligand stays bound in the presence of the test substance.

Results on one compound are retold here after ChEMBL document CHEMBL1154674, “Synthesis and evaluation of three 18F-labeled aminophenylbenzothiazoles as amyloid imaging agents” (J Med Chem, 2009).

In general, Ki refers to the dissociation constant of the complex between target and ligand, obtained from inhibition or displacement. Read a low Ki as higher affinity.

Sequence of Amyloid-beta precursor protein (P05067 whole entry): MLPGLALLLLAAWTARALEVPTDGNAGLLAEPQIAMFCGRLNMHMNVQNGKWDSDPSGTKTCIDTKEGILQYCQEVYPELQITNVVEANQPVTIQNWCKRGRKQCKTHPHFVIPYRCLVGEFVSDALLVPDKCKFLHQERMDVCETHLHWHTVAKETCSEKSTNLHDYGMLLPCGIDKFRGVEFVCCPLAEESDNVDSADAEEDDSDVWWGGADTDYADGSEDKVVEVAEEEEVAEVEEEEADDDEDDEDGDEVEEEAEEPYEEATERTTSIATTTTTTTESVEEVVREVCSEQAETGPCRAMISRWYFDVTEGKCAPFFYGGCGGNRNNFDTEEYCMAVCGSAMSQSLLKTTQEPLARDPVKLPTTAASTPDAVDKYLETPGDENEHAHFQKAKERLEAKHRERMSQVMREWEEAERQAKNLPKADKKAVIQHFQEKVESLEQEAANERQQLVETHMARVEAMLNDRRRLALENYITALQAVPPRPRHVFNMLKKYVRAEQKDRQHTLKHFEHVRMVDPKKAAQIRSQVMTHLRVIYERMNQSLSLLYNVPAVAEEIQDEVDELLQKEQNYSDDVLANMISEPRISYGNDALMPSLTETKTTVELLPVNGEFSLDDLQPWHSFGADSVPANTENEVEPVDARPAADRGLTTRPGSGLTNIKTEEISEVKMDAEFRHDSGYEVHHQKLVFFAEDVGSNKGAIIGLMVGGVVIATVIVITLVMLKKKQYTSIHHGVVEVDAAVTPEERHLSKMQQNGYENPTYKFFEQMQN

`CN(C)c1ccc2nc(-c3ccc(F)cc3)sc2c1`: the affinity, expressed as Ki, was 3.8 nM. This counts as single-digit nanomolar.
